Source: paper PMC7471454 (Acta Pharmacologica Sinica, 2019)
“Also recorded” adds a separate entry of the source.

Assays:
hNav1.7 channels = hNav1.7 channels (Homo sapiens, UniProt Q15858); assay: cell-based; conditions: for inhibitory activity against Nav1.7 (in words): HEK293 cells stably expressing hNav1.7; for activity toward Nav1.7 relative to 10h: higher than that of 10h; for Nav1.7/Nav1.5 selectivity (in words): Nav1.7 versus Nav1.5
hNav1.5 channels = hNav1.5 channels (Homo sapiens, UniProt Q14524); assay: Whole-cell voltage-clamp on human Nav1.5 channels stably expressed in CHL cells; format: cell-based
Method in brief: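 CHL cells stably expressing hNav1.5 were selected in G418 (500 µg/mL), plated on poly-L-lysine coverslips and used within 24 h. Whole-cell voltage clamp at room temperature, with CsF pipette and NaCl bath (pH 7.3); DMSO ≤0.5% final. After 5 min at −80 mV: hold −40 mV, 20 ms prepulse to −150 mV, 10 ms pulse to 0 mV at 1 Hz. Peak IDrug/IControl was fitted to a 3-parameter Hill equation for IC50.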

[1] = test system: acetic acid-induced writhing in ICR mice; assay: Acetic acid-induced writhing test; format: in vivo, mouse; conditions: i.p. 30 min before 1.5% acetic acid, writhes counted for 30 min
Method in brief: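 Male ICR mice (22–28 g) received test compound i.p. in 5% DMSO/95% (0.5% carboxymethyl cellulose sodium) at 0.2 mL/10 g, 30 min before i.p. 1.5% acetic acid (10 mL/kg). Writhes, defined as abdominal contraction with body elongation and hind-limb extension, were counted over 30 min under blinded assessment. Indomethacin 30 mg/kg p.o. was given 60 min prior as reference. n = 6–12; one-way ANOVA.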

[2] = test system: native sodium currents in mouse DRG neurons; assay: Native sodium currents in isolated DRG neurons; format: cell-based; conditions: for reduction of sodium current amplitude: mouse DRG neurons
[3] = test system: neuronal excitability of small-diameter DRG neurons; assay: Firing frequency of DRG neurons; format: cell-based, mouse; conditions: 500 ms current injection, 10 and 100 nmol/L

hNav1.5 channels, sequence (Q14524 whole entry): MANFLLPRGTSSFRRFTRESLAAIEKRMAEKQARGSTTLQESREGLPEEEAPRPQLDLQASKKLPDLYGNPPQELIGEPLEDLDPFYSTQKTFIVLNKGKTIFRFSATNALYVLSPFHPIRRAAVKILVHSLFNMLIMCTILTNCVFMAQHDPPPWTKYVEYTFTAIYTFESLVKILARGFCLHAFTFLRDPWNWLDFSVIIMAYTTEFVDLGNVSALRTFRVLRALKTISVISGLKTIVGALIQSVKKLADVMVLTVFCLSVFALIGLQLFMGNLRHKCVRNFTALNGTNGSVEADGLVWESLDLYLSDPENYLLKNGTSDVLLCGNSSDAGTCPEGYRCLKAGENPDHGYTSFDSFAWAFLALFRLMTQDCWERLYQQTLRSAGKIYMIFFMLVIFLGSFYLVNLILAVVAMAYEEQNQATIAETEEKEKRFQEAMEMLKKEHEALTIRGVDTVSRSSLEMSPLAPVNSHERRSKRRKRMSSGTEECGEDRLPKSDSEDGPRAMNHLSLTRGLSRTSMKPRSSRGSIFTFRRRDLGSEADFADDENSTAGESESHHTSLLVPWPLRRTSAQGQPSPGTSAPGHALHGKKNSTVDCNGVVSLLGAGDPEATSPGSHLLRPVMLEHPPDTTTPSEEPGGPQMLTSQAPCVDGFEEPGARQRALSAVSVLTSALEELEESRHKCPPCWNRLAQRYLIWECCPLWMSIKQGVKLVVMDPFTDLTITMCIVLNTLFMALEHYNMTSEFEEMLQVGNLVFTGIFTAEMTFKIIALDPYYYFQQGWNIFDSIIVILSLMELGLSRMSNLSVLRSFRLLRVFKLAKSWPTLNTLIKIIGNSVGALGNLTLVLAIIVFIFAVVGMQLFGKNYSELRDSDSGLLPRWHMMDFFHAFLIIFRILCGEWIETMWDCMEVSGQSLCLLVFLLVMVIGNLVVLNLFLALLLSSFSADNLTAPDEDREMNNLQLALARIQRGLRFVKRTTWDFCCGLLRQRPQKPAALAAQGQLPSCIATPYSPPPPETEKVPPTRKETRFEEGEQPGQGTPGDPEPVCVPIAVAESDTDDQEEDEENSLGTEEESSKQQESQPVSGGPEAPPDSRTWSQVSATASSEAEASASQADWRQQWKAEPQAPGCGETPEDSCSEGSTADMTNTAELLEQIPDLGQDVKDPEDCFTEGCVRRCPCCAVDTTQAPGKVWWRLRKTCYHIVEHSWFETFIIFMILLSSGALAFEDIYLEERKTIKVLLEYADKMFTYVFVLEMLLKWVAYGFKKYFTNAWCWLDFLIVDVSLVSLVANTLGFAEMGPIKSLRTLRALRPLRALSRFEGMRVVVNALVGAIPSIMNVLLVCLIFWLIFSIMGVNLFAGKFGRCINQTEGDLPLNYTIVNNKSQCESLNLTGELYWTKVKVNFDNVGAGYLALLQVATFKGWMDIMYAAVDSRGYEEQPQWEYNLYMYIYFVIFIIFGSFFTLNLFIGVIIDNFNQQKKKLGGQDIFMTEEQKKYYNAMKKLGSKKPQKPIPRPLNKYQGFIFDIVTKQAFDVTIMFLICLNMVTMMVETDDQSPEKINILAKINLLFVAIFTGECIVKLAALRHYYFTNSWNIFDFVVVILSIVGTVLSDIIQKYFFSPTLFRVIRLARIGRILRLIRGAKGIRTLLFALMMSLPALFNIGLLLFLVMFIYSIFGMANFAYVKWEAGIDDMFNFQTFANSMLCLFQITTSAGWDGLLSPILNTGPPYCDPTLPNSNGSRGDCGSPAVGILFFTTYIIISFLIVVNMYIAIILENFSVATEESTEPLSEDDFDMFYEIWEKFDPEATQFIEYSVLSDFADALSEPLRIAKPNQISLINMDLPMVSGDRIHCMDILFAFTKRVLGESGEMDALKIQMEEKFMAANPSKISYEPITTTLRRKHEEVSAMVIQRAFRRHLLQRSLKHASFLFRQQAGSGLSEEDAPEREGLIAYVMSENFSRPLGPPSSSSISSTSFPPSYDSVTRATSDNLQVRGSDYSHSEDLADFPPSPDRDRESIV

Row | SMILES | inhibitory activity against Nav1.7 (in words) (hNav1.7 channels) | IC50 (hNav1.7 channels) [nM] | other results
1 | CN(Cc1ccc(C(F)(F)F)cc1)CC(CCC12CCC(c3ccccc31)c1ccccc12)Oc1ccc(S(=O)(=O)Nc2ncns2)cc1C#N (centres unmarked) [10g, 3-cyano-4-((4-(9,10-dihydro-9,10-ethanoanthracen-9-yl)-1-(methyl(4-(trifluoromethyl)benzyl)amino)butan-2-yl)oxy)-N-(1,2,4-thiadiazol-5-yl)benzenesulfonamide] | maintained the activity of 10a | – | –
2 | CC(C)NCC(CC12CCC(c3ccccc31)c1ccccc12)Oc1ccc(S(=O)(=O)Nc2ncns2)cc1C#N (centres unmarked) [9c, 3-cyano-4-((1-(9,10-dihydro-9,10-ethanoanthracen-9-yl)-3-(isopropylamino)propan-2-yl)oxy)-N-(1,2,4-thiadiazol-5-yl)benzenesulfonamide] | not as good as that of MPT | – | –
3 | N#Cc1cc(S(=O)(=O)Nc2ncns2)ccc1OC(CCC12CCC(c3ccccc31)c1ccccc12)COCc1ccccc1 (centres unmarked) [10j, 4-((1-(benzyloxy)-4-(9,10-dihydro-9,10-ethanoanthracen-9-yl)butan-2-yl)oxy)-3-cyano-N-(1,2,4-thiadiazol-5-yl)benzenesulfonamide] | – | – | activity toward Nav1.7 relative to 10h (hNav1.7 channels): 10 times
4 | CNCC(CC12CCC(c3ccccc31)c1ccccc12)Oc1ccc(S(=O)(=O)Nc2ncns2)cc1C#N (centres unmarked) [9a, 3-cyano-4-((1-(9,10-dihydro-9,10-ethanoanthracen-9-yl)-3-(methylamino)propan-2-yl)oxy)-N-(1,2,4-thiadiazol-5-yl)benzenesulfonamide] | not as good as that of MPT | – | –
5 | C=CCN(C)CC(CCC12CCC(c3ccccc31)c1ccccc12)Oc1ccc(S(=O)(=O)Nc2ncns2)cc1C#N (centres unmarked) [10d, 4-((1-(allyl(methyl)amino)-4-(9,10-dihydro-9,10-ethanoanthracen-9-yl)butan-2-yl)oxy)-3-cyano-N-(1,2,4-thiadiazol-5-yl)benzenesulfonamide] | weak | – | –
6 | N#Cc1cc(S(=O)(=O)Nc2ncns2)ccc1OC(CCC12CCC(c3ccccc31)c1ccccc12)COCCN1CCCC1 (centres unmarked) [10o, 3-cyano-4-((4-(9,10-dihydro-9,10-ethanoanthracen-9-yl)-1-(2-(pyrrolidin-1-yl)ethoxy)butan-2-yl)oxy)-N-(1,2,4-thiadiazol-5-yl)benzenesulfonamide] | – | 0.64 ± 0.3 | selectivity for Nav1.7 over Nav1.5 (hNav1.7 channels; from the Nav1.5 and Nav1.7 IC50): > 50 000 times; IC50 (hNav1.5 channels): 33600 nM; effect on acetic acid-induced writhing (in words) [1]: dose-dependently decreased; reduction of sodium current amplitude ([2]; 10 nmol/L): 24% ± 6%; reduction of sodium current amplitude ([2]; 100 nmol/L): 40% ± 6%; effect on native sodium currents (in words) ([2]; mouse small-sized DRG neurons, 10 and 100 nmol/L): dose-dependently decreased the sodium currents; effect on action potentials / firing frequency (in words) [3]: dramatically suppressed depolarizing current-elicited neuronal discharge; also recorded: dose-dependently suppressed
7 | N#Cc1cc(S(=O)(=O)Nc2ncns2)ccc1OC(CCC12CCC(c3ccccc31)c1ccccc12)COCCN1CCOCC1 (centres unmarked) [10q, 3-cyano-4-((4-(9,10-dihydro-9,10-ethanoanthracen-9-yl)-1-(2-morpholinoethoxy)butan-2-yl)oxy)-N-(1,2,4-thiadiazol-5-yl)benzenesulfonamide] | – | 33.5 | Nav1.7/Nav1.5 selectivity (in words) (hNav1.7 channels): good selectivity
8 | CCOCC(CCC12CCC(c3ccccc31)c1ccccc12)Oc1ccc(S(=O)(=O)Nc2ncns2)cc1C#N (centres unmarked) [10i, 3-cyano-4-((4-(9,10-dihydro-9,10-ethanoanthracen-9-yl)-1-ethoxybutan-2-yl)oxy)-N-(1,2,4-thiadiazol-5-yl)benzenesulfonamide] | – | – | activity toward Nav1.7 relative to 10h (hNav1.7 channels): 10 times
9 | N#Cc1cc(S(=O)(=O)Nc2ncns2)ccc1OC(CCC12CCC(c3ccccc31)c1ccccc12)COCCN1CCC1 (centres unmarked) [10n, 4-((1-(2-(azetidin-1-yl)ethoxy)-4-(9,10-dihydro-9,10-ethanoanthracen-9-yl)butan-2-yl)oxy)-3-cyano-N-(1,2,4-thiadiazol-5-yl)benzenesulfonamide] | – | 5.38 | Nav1.7/Nav1.5 selectivity (in words) (hNav1.7 channels): good selectivity
10 | N#Cc1cc(S(=O)(=O)Nc2ncns2)ccc1OC(CCC12CCC(c3ccccc31)c1ccccc12)COCCN1CCCCC1 (centres unmarked) [10p, 3-cyano-4-((4-(9,10-dihydro-9,10-ethanoanthracen-9-yl)-1-(2-(piperidin-1-yl)ethoxy)butan-2-yl)oxy)-N-(1,2,4-thiadiazol-5-yl)benzenesulfonamide] | – | 12.5 | Nav1.7/Nav1.5 selectivity (in words) (hNav1.7 channels): good selectivity
11 | CNCCOCC(CCC12CCC(c3ccccc31)c1ccccc12)Oc1ccc(S(=O)(=O)Nc2ncns2)cc1C#N (centres unmarked) [10l, 3-cyano-4-((4-(9,10-dihydro-9,10-ethanoanthracen-9-yl)-1-(2-(methylamino)ethoxy)butan-2-yl)oxy)-N-(1,2,4-thiadiazol-5-yl)benzenesulfonamide] | – | ~10 | Nav1.7/Nav1.5 selectivity (in words) (hNav1.7 channels): well maintained
12 | CN(CCc1ccccc1)CC(CCC12CCC(c3ccccc31)c1ccccc12)Oc1ccc(S(=O)(=O)Nc2ncns2)cc1C#N (centres unmarked) [10f, 3-cyano-4-((4-(9,10-dihydro-9,10-ethanoanthracen-9-yl)-1-(methyl(phenethyl)amino)butan-2-yl)oxy)-N-(1,2,4-thiadiazol-5-yl)benzenesulfonamide] | weak | – | –
13 | CCN(C)CC(CCC12CCC(c3ccccc31)c1ccccc12)Oc1ccc(S(=O)(=O)Nc2ncns2)cc1C#N (centres unmarked) [10b, 3-cyano-4-((4-(9,10-dihydro-9,10-ethanoanthracen-9-yl)-1-(ethyl(methyl)amino)butan-2-yl)oxy)-N-(1,2,4-thiadiazol-5-yl)benzenesulfonamide] | weak | – | –
14 | C#CCN(C)CC(CCC12CCC(c3ccccc31)c1ccccc12)Oc1ccc(S(=O)(=O)Nc2ncns2)cc1C#N (centres unmarked) [10e, 3-cyano-4-((4-(9,10-dihydro-9,10-ethanoanthracen-9-yl)-1-(methyl(prop-2-yn-1-yl)amino)butan-2-yl)oxy)-N-(1,2,4-thiadiazol-5-yl)benzenesulfonamide] | maintained the activity of 10a | – | –
15 | CC(C)N(C)CC(CCC12CCC(c3ccccc31)c1ccccc12)Oc1ccc(S(=O)(=O)Nc2ncns2)cc1C#N (centres unmarked) [10c, 3-cyano-4-((4-(9,10-dihydro-9,10-ethanoanthracen-9-yl)-1-(isopropyl(methyl)amino)butan-2-yl)oxy)-N-(1,2,4-thiadiazol-5-yl)benzenesulfonamide] | maintained the activity of 10a | – | –
16 | Nc1[nH]ncc1-c1cc(Cl)ccc1Oc1cc(F)c(S(=O)(=O)Nc2cscn2)cc1Cl [PF-05089771, 4-[2-(5-Amino-1H-pyrazol-4-yl)-4-chlorophenoxy]-5-chloro-2-fluoro-N-1,3-thiazol-4-ylbenzenesulfonamide, reference compound] | – | – | effect on acetic acid-induced writhing (in words) [1]: dose-dependently decreased; effect on action potentials / firing frequency (in words) [3]: dose-dependently suppressed
17 | CN1CC(OCC(CCC23CCC(c4ccccc42)c2ccccc23)Oc2ccc(S(=O)(=O)Nc3ncns3)cc2C#N)C1 (centres unmarked) [10m, 3-cyano-4-((4-(9,10-dihydro-9,10-ethanoanthracen-9-yl)-1-((1-methylazetidin-3-yl)oxy)butan-2-yl)oxy)-N-(1,2,4-thiadiazol-5-yl)benzenesulfonamide] | – | 2.98 | –
18 | CCNCC(CC12CCC(c3ccccc31)c1ccccc12)Oc1ccc(S(=O)(=O)Nc2ncns2)cc1C#N (centres unmarked) [9b, 3-cyano-4-((1-(9,10-dihydro-9,10-ethanoanthracen-9-yl)-3-(ethylamino)propan-2-yl)oxy)-N-(1,2,4-thiadiazol-5-yl)benzenesulfonamide] | not as good as that of MPT | – | –
19 | CN(C)CCOCC(CCC12CCC(c3ccccc31)c1ccccc12)Oc1ccc(S(=O)(=O)Nc2ncns2)cc1C#N (centres unmarked) [10k, 3-cyano-4-((4-(9,10-dihydro-9,10-ethanoanthracen-9-yl)-1-(2-(dimethylamino)ethoxy)butan-2-yl)oxy)-N-(1,2,4-thiadiazol-5-yl)benzenesulfonamide] | – | ~10 | Nav1.7/Nav1.5 selectivity (in words) (hNav1.7 channels): well maintained
